Calls of active or inactive are those of the source. The calls are words filed in the database; no cut-off is given here.
How the values were obtained:
[1] = Inhibition of Fe-dependent reactive oxygen species formation at 10 to 5000 uM after 90 mins by H2DCF-DA-based fluorescence assay; assay type: functional
Outline: (§1)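 H2DCF (20 µM) oxidation to DCF driven by 10 µM FeCl3, 10 µM NTA, 1 mM H2O2 and 1 mM ascorbate in PBS pH 7.4. Compound tested over a concentration range alongside trolox. Control wells hold Fe, NTA, H2O2 and ascorbate only. DCF read at ex 485/em 535 nm.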

[2] = Photoconversion of the compound in PBS buffer assessed as time required to show HAPI peak at 50 uM irradiated with UVA for 75 secs by LC-MS analysis; assay type: physicochemical; details: 75 s
Outline: (§2)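 Prochelator solutions analysed by LC-MS before and after UVA irradiation. New peaks identified by matching elution times and mass spectra to authentic umbelliferone and HAPI.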

[3] = Photoconversion of the compound in PBS buffer assessed as time required to show umbelliferone peak at 50 uM irradiated with UVA for 75 secs by LC-MS analysis; assay type: physicochemical; details: 75 s; outline: as §2
[4] = Metal chelating activity assessed as formation of compound-Fe3+ complex by measuring free calcein level at 10 uM irradiated with UVA for 15 secs measured after 1 hr by fluorescence-based microplate assay; assay type: physicochemical
Outline: (§3)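 Calcein competition in PBS: 2 µM calcein with 2 µM (NH4)2Fe(SO4)2, forming Fe3+(calcein) in situ. Compound added at 10 µM, with or without 15 s photolysis in a photoreactor (λmax 350 nm). Calcein emission recorded 1 h after photolysis; triplicate, SD.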

[5] = Metal chelating activity assessed as formation of compound-Fe3+ complex by measuring free calcein level at 10 uM after 1 hr by fluorescence-based microplate assay in absence of UVA irradiation; assay type: physicochemical; outline: as §3
[6] = Inhibition of Fe-dependent reactive oxygen species formation at 10 to 100 uM after 1 hr by H2DCF-DA-based fluorescence assay in absence of UVA irradiation; assay type: functional
Outline: (§4)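 H2DCF (20 µM) in PBS pH 7.4 with 10 µM FeCl3, 10 µM NTA, 1 mM ascorbic acid and 1 mM H2O2. Wells dosed with chelator or prochelator, the latter either irradiated (+) or not irradiated (−) with UVA. DCF fluorescence read at ex 485/em 535 nm. Background from wells with only H2DCF and buffer subtracted.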

[7] = Inhibition of Fe-dependent reactive oxygen species formation at 200 uM after 1 hr by H2DCF-DA-based fluorescence assay in absence of UVA irradiation; assay type: functional; outline: as §4
[8] = Inhibition of Fe-dependent reactive oxygen species formation at 10 to 200 uM irradiated with UVA for 15 secs measured after 1 hr by H2DCF-DA-based fluorescence assay; assay type: functional; outline: as §4
[9] = tested on: ARPE-19; test: Cytoprotective activity in human ARPE19 cells assessed as reduction of UVA radiation-mediated cell death at < 50 uM preincubated for 2 hrs followed by 40 mins UVA irradiation measured after 5 hrs by LDH release assay; assay type: functional, cell-based
Outline: (§5)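 ARPE-19 retinal pigment epithelial cells pre-treated 2 h with compound (5–100 µM range tested), then exposed to UVA for 40 min at 600 kJ/m2. Cell death read 5 h after irradiation; triplicate wells per treatment, normalized to cells treated with 2% Triton X-100.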

[10] = tested on: ARPE-19; test: Cytoprotective activity in human ARPE19 cells assessed as reduction of UVA radiation-mediated cell death at 75 to 100 uM preincubated for 2 hrs followed by 40 mins UVA irradiation measured after 5 hrs by LDH release assay; assay type: functional, cell-based; outline: as §5
[11] = Cytotoxicity against human ARPE19 cells assessed as cell viability up to 100 uM after 24 hrs by Cell Titer Blue assay; assay type: cell-based; details: arpe-19, 24 h
Outline: (§6)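 ARPE-19 cells incubated with compound for 24 h or extended to 72 h, doses up to 100 µM, then assessed for cytotoxicity.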

[12] = Cytotoxicity against human ARPE19 cells assessed as cell viability at 75 to 100 uM after 72 hrs by Cell Titer Blue assay; assay type: cell-based; details: arpe-19, 72 h; outline: as §6
[13] = Cytotoxicity against human ARPE19 cells assessed as cell viability at <25 uM after 72 hrs by Cell Titer Blue assay; assay type: cell-based; details: arpe-19, 72 h; outline: as §6
[14] = […] of Fe-dependent reactive oxygen species formation after 90 mins by H2DCF-DA-based fluorescence assay; assay type: physicochemical; details: 1.5 h; outline: as §1
[15] = tested on: ARPE-19; test: Cytoprotective activity in human ARPE19 cells assessed as reduction of UVA radiation-mediated cell death at 5 to 100 uM preincubated for 2 hrs followed by 40 mins UVA irradiation measured after 5 hrs by LDH release assay; assay type: functional, cell-based; outline: as §5
[16] = Inhibition of Fe-dependent reactive oxygen species formation after 1 hr by H2DCF-DA-based fluorescence assay; assay type: functional; outline: as §4

Row | Time [2] | Time [3] | Activity [4] | Activity [5] | Activity [14] | Structure (SMILES) | inhibition [1] | inhibition [6] | inhibition [7] | inhibition [8] | Activity [9] | Activity [10] | Activity [11] | Activity [12] | Activity [13] | Activity [15] | inhibition [16]
1 | – | – | – | – | – | Cc1c(C)c2c(c(C)c1O)CCC(C)(C(=O)O)O2 (stereo not drawn) | Active | – | – | – | – | – | – | – | – | – | –
2 | 11.7 min | 8.3 min | Active | Not Active | – | C/C(=N\NC(=O)c1ccncc1)c1ccccc1OC(=O)/C=C/c1ccc(O)cc1O | – | inactive | Active | Active | Active | inactive | Non-toxic | Toxic | Non-toxic | – | –
3 | – | – | – | – | Dose-dependent effect | O=c1ccc2ccc(O)cc2o1 [UMBELLIFERONE] | – | – | – | – | – | – | Non-toxic | – | – | inactive | –
4 | – | – | Active | Active | – | C/C(=N\NC(=O)c1ccncc1)c1ccccc1O | – | – | – | – | – | – | Non-toxic | Toxic | Non-toxic | Active | Dose-dependent effect

Source: ChEMBL document CHEMBL3627708, “A multifunctional, light-activated prochelator inhibits UVA-induced oxidative stress” (Bioorg Med Chem Lett, 2015)
